The values below come from ChEMBL document CHEMBL4304821, “Synthesis and structure-activity relationship of nitrile-based cruzain inhibitors incorporating a trifluoroethylamine-based P2 amide replacement” (Bioorg Med Chem, 2019).

Series [1] addresses Cruzipain (Trypanosoma cruzi) (UniProt P25779). Put plainly: Inhibition of Trypanosoma cruzi cruzain assessed as initial velocity using Z-Phe-Arg-7-amido-4-methylcoumarin as substrate preincubated for 2 mins followed by susbtrate addition by fluorescence based analysis. In short, it runs like this: (§1)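 Recombinant cruzain was the catalytic domain of cruzipain without the C-terminal extension, used at 0.15 nM. The assay ran at 37 °C in 100 mM acetate buffer pH 5.5 with 300 mM NaCl, 5 mM DTT, 5% v/v DMSO and 0.01% Triton X-100. Hydrolysis of Z-Phe-Arg-AMC was followed as rate by fluorescence (ex 355/em 460 nm).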

Series [2] can be described thus: Lipophilicity, log Kw of compound by HPLC analysis. In kind it is physicochemical.
For series [3], the system named is Trypanosoma cruzi. Nature of the series: Antitrypanosomal activity against Trypanosoma cruzi Y strain amastigotes infected in human U2OS cells assessed as parasite growth inhibition after 72 hrs post infection by DRAQ5 staining based analysis. The series is classed as functional, organism-based. In short, it runs like this: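 U2OS cells were seeded at 700/well in high DMEM and held 24 h at 37 °C/5% CO2. They were infected with T. cruzi Y strain trypomastigotes from LLC-MK2 cultures at 4 parasites per host cell. Compounds were added on day 3 as 17 points of 2-fold dilution from 100 µM (1% DMSO final), with 96 h exposure. Cells were PFA-fixed, Draq5-stained and imaged. Infection ratio was normalized to infected DMSO and non-infected controls, and EC50 came from a sigmoidal fit. Two independent experiments were run.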

In series [4] the target is T1, Cruzipain (Trypanosoma cruzi, UniProt P25779). Nature of the series: Inhibition of Trypanosoma cruzi cruzain using Z-Phe-Arg-7-amido-4-methylcoumarin as substrate preincubated for 2 mins followed by susbtrate addition by fluorescence based analysis. A digest of the protocol: as §1
T1 sequence (P25779 whole entry): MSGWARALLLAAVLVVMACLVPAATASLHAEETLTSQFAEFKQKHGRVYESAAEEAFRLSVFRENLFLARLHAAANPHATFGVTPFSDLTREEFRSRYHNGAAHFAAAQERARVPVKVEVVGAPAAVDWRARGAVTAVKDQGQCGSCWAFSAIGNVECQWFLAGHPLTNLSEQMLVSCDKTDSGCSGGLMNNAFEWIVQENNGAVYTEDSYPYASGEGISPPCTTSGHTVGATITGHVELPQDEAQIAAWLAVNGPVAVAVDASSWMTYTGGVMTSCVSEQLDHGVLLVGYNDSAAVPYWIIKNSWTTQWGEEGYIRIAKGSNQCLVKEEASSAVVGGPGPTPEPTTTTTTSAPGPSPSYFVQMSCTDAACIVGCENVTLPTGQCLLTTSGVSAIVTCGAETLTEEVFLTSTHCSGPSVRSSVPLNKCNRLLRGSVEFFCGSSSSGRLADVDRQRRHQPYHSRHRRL
Series [5] addresses Procathepsin L (Homo sapiens, UniProt P07711). Put plainly: Inhibition of Cathepsin L (unknown origin) using Z-Phe-Arg-7-amido-4-methylcoumarin as substrate preincubated for 2 mins followed by susbtrate addition by fluorescence based analysis. A digest of the protocol:
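Cathepsin L was used at 0.30 nM, at 37 °C in 100 mM acetate buffer pH 5.5 with 300 mM NaCl, 1 mM DTT, 1 mM EDTA, 5% v/v DMSO and 0.01% Triton X-100. Z-Phe-Arg-AMC hydrolysis rate was monitored by fluorescence (ex 355/em 460 nm).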

Series [6] addresses T1, Cruzipain. Put plainly: Inhibition of Trypanosoma cruzi cruzain assessed as inhibitor constant using Z-Phe-Arg-7-amido-4-methylcoumarin as substrate preincubated for 2 mins followed by susbtrate addition by fluorescence based analysis. A digest of the protocol: as §1
A short description of series [7]: Cytotoxicity in human U2OS cells assessed as reduction in cell viability after […] by DRAQ5 staining based analysis. A digest of the protocol:
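Infected U2OS cells (Y strain, 4 parasites/cell) were exposed to 17 2-fold concentrations starting at 100 µM in 1% DMSO. Exposure was 96 h. Wells were PFA-fixed, Draq5-stained and imaged at 20X to count host cells. CC50 is the concentration that lowers the cell ratio to 0.5 versus the mean cell number in DMSO negative-control wells. Duplicate independent experiments.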

Calls of active or inactive are those of the source. The calls are words filed in the database; no cut-off is given here.

Sequence of Procathepsin L (P07711 whole entry): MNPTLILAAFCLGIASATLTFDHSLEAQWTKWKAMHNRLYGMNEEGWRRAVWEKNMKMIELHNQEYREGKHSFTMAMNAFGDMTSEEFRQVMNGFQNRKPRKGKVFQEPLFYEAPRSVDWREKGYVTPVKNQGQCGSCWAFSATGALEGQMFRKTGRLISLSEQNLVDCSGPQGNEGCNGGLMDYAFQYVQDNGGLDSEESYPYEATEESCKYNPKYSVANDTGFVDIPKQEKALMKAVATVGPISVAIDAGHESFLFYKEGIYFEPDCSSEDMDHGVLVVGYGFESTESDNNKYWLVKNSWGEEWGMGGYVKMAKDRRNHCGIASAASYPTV
Sequence of Cruzipain (Trypanosoma cruzi) (P25779 123-467 limits assumed): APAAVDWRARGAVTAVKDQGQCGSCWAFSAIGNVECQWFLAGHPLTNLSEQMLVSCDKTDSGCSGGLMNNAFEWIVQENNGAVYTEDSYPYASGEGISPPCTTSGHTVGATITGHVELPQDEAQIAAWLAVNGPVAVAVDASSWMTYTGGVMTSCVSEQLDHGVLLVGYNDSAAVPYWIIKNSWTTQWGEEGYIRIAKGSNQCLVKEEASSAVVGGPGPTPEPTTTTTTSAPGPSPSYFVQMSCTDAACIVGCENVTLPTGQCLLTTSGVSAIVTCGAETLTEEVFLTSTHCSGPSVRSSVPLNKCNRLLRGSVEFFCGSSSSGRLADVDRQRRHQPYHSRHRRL

Take `N#CC1(NC(=O)[C@H](Cc2ccccc2)N[C@H](c2ccccc2)C(F)(F)F)CC1`: the V0 in series [1] was determined as 3.53 RFU/s. The compound also came in with a logKw in series [2] of 1.4. In series [3], the outcome was inactive.
For `CC(C)C[C@H](N[C@@H](c1ccc(-c2ccccc2)cc1)C(F)(F)F)C(=O)N[C@H](C#N)Cc1ccccc1`, the figures for the inhibitory constant (Ki) in series [4] and in series [5] were 0.631 nM and 1580 nM, respectively. Besides, the V0 in series [1] was determined as 3.22 RFU/s. This compound came in with a logKw in series [2] of 3.2. Besides, the outcome in series [3] was inactive.
Compound `COc1ccc(C[C@H](N[C@@H](c2ccccc2)C(F)(F)F)C(=O)NC2(C#N)CC2)cc1` showed an inhibition constant (Ki) in series [4] of 3980 nM. Also, in series [1], the V0 amounted to 3.56 RFU/s. The compound also returned a logKw in series [2] of 1.4. For the same compound, the outcome in series [3] was inactive.
`N#C[C@H](Cc1ccccc1)NC(=O)[C@H](Cc1ccccc1)N[C@H](c1ccc(-c2ccccc2)cc1)C(F)(F)F` showed an inhibitory constant (Ki) in series [4] above 10000 nM. Moreover, in series [3], the outcome was inactive.
In series [4], `N#CC1(NC(=O)[C@H](Cc2ccccc2)N[C@H](c2cccc(Cl)c2)C(F)(F)F)CC1` had an inhibition constant Ki of 3160 nM. For the same compound, the V0 in series [1] was found to be 5.81 RFU/s. This compound gave a logKw in series [2] of 1.7. Moreover, the outcome in series [3] was inactive.
In the case of `CC(C)C[C@H](N[C@H](c1ccccc1)C(F)(F)F)C(=O)NC1(C#N)CC1`, the values for the Ki in series [6] and in series [4] were 143 nM and 200 nM, respectively. Also, the V0 in series [1] is 3.75 RFU/s. This compound also returned a logKw in series [2] of 1.1. Moreover, the result in series [3] was inactive.
For the compound `COc1ccc(C[C@H](N[C@H](c2ccccc2)C(F)(F)F)C(=O)N[C@H](C#N)Cc2ccccc2)cc1`, the Ki in series [4] was 3980 nM; in series [5], 1580 nM. Besides, the logKw in series [2] was determined as 2.7. For the same compound, the outcome in series [3] was inactive.
Consider `CC(C)C[C@H](N[C@@H](c1ccc(-c2ccccc2)cc1)C(F)(F)F)C(=O)NC1(C#N)CC1`, for which the Ki is 7.94 nM in series [4] and 794 nM in series [5]. In addition, the V0 in series [1] was determined as 3.85 RFU/s. In series [2], this compound returned a logKw of 2.6. Moreover, the outcome in series [3] was inactive.
Regarding `N#CC1(NC(=O)[C@H](Cc2c[nH]c3ccccc23)N[C@H](c2ccccc2)C(F)(F)F)CC1`, the Ki was above 10000 nM in series [4] and 1000 nM in series [5]. Moreover, the concentration giving a half-maximal response (EC50) in series [3] turned out to be 11500 nM. In addition, the CC50 in series [7] was determined as 33000 nM.
In the case of `N#CC1(NC(=O)[C@H](Cc2ccccc2)N[C@@H](c2ccc(Br)cc2)C(F)(F)F)CC1`, the figures for the inhibition constant (Ki) in series [4] and in series [5] were 2000 nM and 251 nM, respectively. Further, the V0 in series [1] was found to be 3.6 RFU/s. The compound further came in with a logKw in series [2] of 1.7. Further, in series [3], the outcome was inactive.
For the compound `N#CC1(NC(=O)[C@H](Cc2ccccc2)N[C@@H](c2ccccc2)C(F)(F)F)CC1`, the Ki in series [4] is 1000 nM; in series [5], 158 nM. The V0 in series [1] is 2.18 RFU/s. The compound also registered a logKw in series [2] of 1. The result in series [3] was inactive.
Regarding `CC(C)C[C@H](N[C@H](c1ccc(-c2ccccc2)cc1)C(F)(F)F)C(=O)N[C@H](C#N)Cc1ccccc1`, the inhibition constant (Ki) in series [4] is 251 nM. The compound further yielded a logKw in series [2] of 3.1. For the same compound, in series [3], the outcome was inactive.
For the compound `COc1ccc(C[C@H](N[C@@H](c2ccccc2)C(F)(F)F)C(=O)N[C@@H](C#N)Cc2ccccc2)cc1`, the Ki in series [4] was 398 nM; in series [5] it was 631 nM. The same compound gave a logKw in series [2] of 2.7. Also, the outcome in series [3] was inactive.
Turning to `O=C(O)[C@H](Cc1c[nH]c2ccccc12)N[C@H](c1cccc(Cl)c1)C(F)(F)F`, the Ki in series [6] came to 168 nM. Further, the V0 in series [1] came out at 4.15 RFU/s.
Take `CC(C)C[C@H](N[C@@H](c1ccccc1)C(F)(F)F)C(=O)NC1(C#N)CC1`: the affinity in series [4], expressed as Ki, was 39.8 nM. The outcome in series [3] was inactive.
With `O=C(O)[C@H](Cc1c[nH]c2ccccc12)N[C@@H](c1cccc(Cl)c1)C(F)(F)F`, the Ki in series [6] was 142 nM. Moreover, the V0 in series [1] amounted to 2.66 RFU/s.
In turn, `N#CC1(NC(=O)[C@H](Cc2ccccc2)NC(=O)c2ccccc2)CC1` had an inhibition constant Ki in series [4] of 316 nM.
`N#CC1(NC(=O)[C@H](Cc2ccccc2)N[C@@H](c2cccc(Cl)c2)C(F)(F)F)CC1`: the inhibitory constant (Ki) in series [6] is 4.01 nM. The V0 in series [1] was determined as 3.65 RFU/s.
In series [5], `CC(C)(F)C[C@H](N[C@@H](c1ccc(-c2ccc(S(C)(=O)=O)cc2)cc1)C(F)(F)F)C(=O)NC1(C#N)CC1` [ODANACATIB] had a Ki of 1260 nM. Also, in series [2], the logKw turned out to be 2. Besides, the result in series [3] was inactive.
As to `N#CC1(NC(=O)[C@@H](Cc2c[nH]c3ccccc23)N[C@@H](c2ccccc2)C(F)(F)F)CC1`, the results for the inhibition constant (Ki) in series [4] and in series [5] were above 10000 nM and 1260 nM, respectively. In series [3], the EC50 was 25600 nM.
For `COc1ccc(C[C@H](N[C@H](c2ccccc2)C(F)(F)F)C(=O)N[C@@H](C#N)Cc2ccccc2)cc1`, the inhibition constant (Ki) in series [4] and in series [5] was above 10000 nM throughout. For the same compound, the result in series [3] was inactive.
With `CC(C)C[C@H](N[C@H](c1ccc(-c2ccc(F)cc2)cc1)C(F)(F)F)C(=O)NC1(C#N)CC1`, the Ki in series [4] is 79.4 nM; in series [5] it was 1000 nM. This compound had a logKw in series [2] of 2.8. For the same compound, the result in series [3] was inactive.
Consider `CC(C)C[C@H](N[C@@H](c1ccc(-c2ccc(F)cc2)cc1)C(F)(F)F)C(=O)NC1(C#N)CC1`, for which the inhibition constant (Ki) in series [6] was found to be 4060 nM. Also, in series [1], the V0 came out at 3.87 RFU/s.
Take `COc1ccc(C[C@H](N[C@H](c2ccccc2)C(F)(F)F)C(=O)O)cc1`: the Ki in series [6] is 360 nM. Further, in series [1], the V0 was found to be 5.2 RFU/s.
In the case of `CC(C)C[C@H](N[C@H](c1ccc(-c2ccccc2)cc1)C(F)(F)F)C(=O)NC1(C#N)CC1`, the Ki in series [4] was 63.1 nM; in series [5], 631 nM. In series [2], this compound came in with a logKw of 2.8. The outcome in series [3] was inactive.
With `CC(C)C[C@H](NC(=O)c1ccccc1)C(=O)NC1(C#N)CC1`, the Ki in series [4] is 50.1 nM; in series [5], 20 nM. Also, in series [3], the result was inactive.
Regarding `N#C[C@@H](Cc1ccccc1)NC(=O)[C@H](Cc1ccccc1)N[C@@H](c1ccccc1)C(F)(F)F`, the results for the inhibition constant (Ki) in series [4] and in series [5] were 2510 nM and 631 nM, respectively. In addition, the logKw in series [2] turned out to be 2.6. For the same compound, the outcome in series [3] was inactive.
For the compound `CC(C)C[C@H](N[C@@H](c1ccccc1)C(F)(F)F)C(=O)N[C@H](C#N)Cc1ccccc1`, the figures for the Ki in series [4] and in series [5] were 1.58 nM and 5.01 nM, respectively. The same compound returned a logKw in series [2] of 2.3. Also, in series [3], the result was inactive.
For `CC(C)C[C@H](N[C@@H](c1ccc(-c2cncnc2)cc1)C(F)(F)F)C(=O)N[C@H](C#N)Cc1ccccc1`, the figures for the Ki in series [4] and in series [5] were 1.58 nM and 25.1 nM, respectively. Besides, in series [1], the V0 stood at 2.91 RFU/s. Further, in series [3], the result was inactive.
On to `COc1ccc(C[C@H](N[C@@H](c2ccccc2)C(F)(F)F)C(=O)O)cc1`, for which the Ki in series [6] worked out at 38.8 nM. Also, the V0 in series [1] turned out to be 3.85 RFU/s.
Turning to `CC(C)C[C@H](NC(=O)c1ccccc1)C(=O)N[C@H](C#N)Cc1ccccc1`, the Ki is 50.1 nM in series [4] and 63.1 nM in series [5]. Further, the result in series [3] was inactive.
On to `COc1ccc(C[C@H](N[C@H](c2ccccc2)C(F)(F)F)C(=O)NC2(C#N)CC2)cc1`, for which the Ki in series [4] is 7940 nM. Further, the V0 in series [1] turned out to be 3.17 RFU/s. In series [2], this compound gave a logKw of 1.5.
For `CC(C)C[C@H](N[C@H](c1ccccc1)C(F)(F)F)C(=O)N[C@H](C#N)Cc1ccccc1`, the figures for the Ki in series [4] and in series [5] were 398 nM and 251 nM, respectively. The V0 in series [1] is 2.71 RFU/s. The compound also returned a logKw in series [2] of 2.2. Besides, the result in series [3] was inactive.
